Key:
[1] = target: GABA-A receptor; anion channel; assay: Inhibition of [3H]-Ro- 15-1788 binding to GABA-A benzodiazepine receptor of rat cortical membranes; format: cell membranes, Membrane
How it was run: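 Rat (Sprague–Dawley, 250-300 g) cortical membranes, water-washed and frozen at -20 °C ≥18 h, then washed repeatedly in Krebs/HEPES pH 7.4. Incubated with 0.2-0.5 mg protein, [3H]-Ro 15-1788 (5 nM stock added), 10^-4 M nipecotic acid, 30 °C for 60 min. Nonspecific binding with 3 μM clonazepam. Filtration, scintillation counting.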

[2] = target: GABA-A receptor; anion channel (Rattus norvegicus) (UniProt O09028+P15431+P18506+P18508+P19969+P20236+P23574+P23576+P28471+P28473+P30191+P62813+P63079+P63138+Q91ZM7+Q9ES14); assay: Ratio of binding affinity to the GABA-A receptor in the presence and absence of GABA; format: protein-complex assay
How it was run: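 [3H]-Ro 15-1788 displacement in washed rat cortical membranes (Krebs/HEPES pH 7.4, nipecotic acid 10^-4 M, 30 °C, 60 min) run with and without GABA at 0.3 mM. Nonspecific binding was defined by 3 μM clonazepam, and read-out was filtration with scintillation counting. The value is the ratio of the affinities obtained with GABA and without it.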

Q: How did the IC50 [1] turn out when `Cc1noc(-c2ncn3c2CN=C(c2ccccc2)c2ccccc2-3)n1` was run?
A: The IC50 was 24 nM.

Q: What about the GABA shift [2] of the same compound?
A: The GABA shift was 1.94.

— ChEMBL document CHEMBL1124349, “Novel benzodiazepine receptor partial agonists: oxadiazolylimidazobenzodiazepines” (J Med Chem, 1989)
